Measurements as given in ChEMBL document CHEMBL4400509, “Conversion of Quinazoline Modulators from Inhibitors to Activators of β-Glucocerebrosidase” (J Med Chem, 2019).
The source made the active and inactive calls. No cut-off for these calls is given here.

Tests used:
[1] = biological target: T1, Lysosomal acid glucosylceramidase (Homo sapiens, UniProt P04062); test: Inhibition of wild type recombinant human lysosomal beta-glucocerebrosidase using 4-methylumbelliferyl-beta-D-glucopyranoside as substrate preincubated for 5 mins followed by substrate addition and measured after 30 mins by fluorescence assay
T1 sequence (P04062 whole entry): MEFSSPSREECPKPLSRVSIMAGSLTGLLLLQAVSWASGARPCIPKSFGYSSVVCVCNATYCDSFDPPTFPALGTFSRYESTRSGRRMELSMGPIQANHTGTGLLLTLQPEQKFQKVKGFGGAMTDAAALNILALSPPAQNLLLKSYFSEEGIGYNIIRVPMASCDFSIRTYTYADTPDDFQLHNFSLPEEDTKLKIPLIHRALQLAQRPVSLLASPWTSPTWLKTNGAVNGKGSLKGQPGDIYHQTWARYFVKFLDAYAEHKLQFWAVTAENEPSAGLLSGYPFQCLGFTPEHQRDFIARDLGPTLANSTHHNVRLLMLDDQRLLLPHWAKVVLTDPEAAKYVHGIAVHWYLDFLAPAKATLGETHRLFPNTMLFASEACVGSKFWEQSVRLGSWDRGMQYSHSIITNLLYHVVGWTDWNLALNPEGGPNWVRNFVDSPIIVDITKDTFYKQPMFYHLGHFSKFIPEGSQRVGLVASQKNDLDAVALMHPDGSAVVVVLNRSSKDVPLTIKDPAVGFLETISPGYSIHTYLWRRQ

[2] = biological target: T1, Lysosomal acid glucosylceramidase; test: Activation of wild type recombinant human lysosomal beta-glucocerebrosidase using 4-methylumbelliferyl-beta-D-glucopyranoside as substrate preincubated for 5 mins followed by substrate addition and measured after 30 mins by fluorescence assay
Procedure, shortened: (§1)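 Recombinant wild-type human GCase (velaglucerase alfa), 7.5 nM final, in 50 mM citric acid/176 mM K2HPO4/0.01% Tween-20, pH 5.9. Enzyme was preincubated 5 min at room temperature with compound (12-point series, 48 nM–100 μM final). 4MU-β-Glc (1.5 mM final) was added, and the reaction ran 30 min at 37 °C. It was stopped with 1 M NaOH/1 M glycine, pH 10, and read at ex 365/em 440 nm. Triplicate, mean.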

[3] = biological target: T2, Lysosomal acid glucosylceramidase (Homo sapiens) (UniProt P04062); test: Activation of wild type recombinant human lysosomal beta-glucocerebrosidase at 0.048 to 100 uM using 4-methylumbelliferyl-beta-D-glucopyranoside as substrate preincubated for 5 mins followed by substrate addition and measured after 30 mins by fluorescence assay relative to control; procedure, shortened: as §1
T2 sequence (whole entry): T1 sequence (P04062 whole entry)

Homo sapiens = species: Homo sapiens; test: Induction of post-ER GCase activity in fibroblast cells harboring N370S/84GG double mutant derived from Gaucher's disease patient at 25 uM using PFB-FDGlu as substrate preincubated for 3 days followed by substrate addition and measured after 1 hr for every 20 mins in presence of bafilomycin by fluorescence assay; type: cell-based
Fibroblast = test: Induction of post-ER GCase level in fibroblast cells harboring N370S/84GG double mutant derived from Gaucher's disease patient at 25 uM by immunoblotting analysis; type: functional, cell-based; conditions: Homo sapiens
Procedure, shortened: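 N370S/84GG patient fibroblasts, compound-treated 3 days (DMSO 0.1% v/v vehicle) and lysed in 1% Triton X-100. Lysates were left undigested or digested with Endo H or PNGase F. They were then immunoblotted for GCase with GAPDH as loading control, and post-ER form was taken as Endo H-resistant band. n = 4.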

AC50 ([2]; read-out: AC50) [µM]	Emax [3]	SMILES	other results
–	–	CN(c1nc(-c2cccnc2)nc2ccccc12)[C@H]1CCc2ccccc2C1	IC50 [1]: 0.43 µM
1.39	126%	CN(CCc1ccccc1)c1nc(-c2cccnc2)nc2ccccc12	–
1.63	674%	CN(Cc1cnc2ccccc2n1)c1nc(-c2cccnc2)nc2ccccc12	–
–	–	c1ccc(OCCCNc2nc(-c3cccnc3)nc3ccccc23)cc1	IC50 [1]: 2.54 µM
–	–	c1ccc(COCCNc2nc(-c3cccnc3)nc3ccccc23)cc1	IC50 [1]: 7.3 µM
–	–	OC[C@H]1CNC[C@@H](O)[C@@H]1O	Activity (Homo sapiens): inactive; Activity (Fibroblast): inactive
1.84	337%	CN(Cc1ccc2nsnc2c1)c1nc(-c2cccnc2)nc2ccccc12	–
–	inactive	c1cncc(-c2nc(N3CCc4[nH]c5ccccc5c4C3)c3ccccc3n2)c1	AC50 [2]: Not Active
–	inactive	CN(CCOc1ccccc1)c1nc(-c2ccccc2)nc2ccccc12	AC50 [2]: Not Active
1.68	145%	CN(CCOc1ccccc1)c1nc(-c2ccoc2)nc2ccccc12	–
–	–	CC(COc1ccccc1)Nc1nc(-c2cccnc2)nc2ccccc12 (configuration not stated)	IC50 [1]: 1.88 µM
9.74	438%	c1cncc(-c2nc(N3CCOc4ccccc4C3)c3ccccc3n2)c1	–
4.47	364%	c1ccc(CC2CCCCN2c2nc(-c3cccnc3)nc3ccccc23)cc1 (configuration not stated)	–
–	inactive	c1ccc(OCCN(CC2CC2)c2nc(-c3cccnc3)nc3ccccc23)cc1	AC50 [2]: Not Active
–	–	CN(c1nc(-c2cccnc2)nc2ccccc12)C1CCCCCCC1	IC50 [1]: 8.38 µM
6.9	517%	CN(Cc1nc2ccccc2s1)c1nc(-c2cccnc2)nc2ccccc12	–
1.63	160%	CN(Cc1ccc2c(c1)OCO2)c1nc(-c2cccnc2)nc2ccccc12	–
–	–	CN(c1nc(-c2cccnc2)nc2ccccc12)C1CCCCCC1	IC50 [1]: 9.94 µM
8.97	390%	CC(CN(C)c1nc(-c2cccnc2)nc2ccccc12)Oc1ccccc1 (configuration not stated)	–
2.89	690%	CN(CCOc1ccccc1)c1nc(-c2ccncc2)nc2ccccc12	–
4.75	237%	c1ccc(O[C@H]2CCCN(c3nc(-c4cccnc4)nc4ccccc34)C2)cc1	–
6.16	208%	CN(CCCOc1ccccc1)c1nc(-c2cccnc2)nc2ccccc12	–
16.9	394%	CN(CCOCc1ccccc1)c1nc(-c2cccnc2)nc2ccccc12	–
–	–	CC(CNc1nc(-c2cccnc2)nc2ccccc12)Oc1ccccc1 (configuration not stated)	IC50 [1]: 4.24 µM

AC50 ([2]; read-out: AC50) [µM]	Emax [3]	SMILES	other results
4.66	130%	c1ccc(C2CCCN(c3nc(-c4cccnc4)nc4ccccc34)C2)cc1 (configuration not stated)	–
3.99	190%	CN(CCCCc1ccccc1)c1nc(-c2cccnc2)nc2ccccc12	–
14.9	428%	CN1Cc2ccc(CN(C)c3nc(-c4cccnc4)nc4ccccc34)cc2C1	–
5.18	160%	c1ccc(CC2CCCN(c3nc(-c4cccnc4)nc4ccccc34)C2)cc1 (configuration not stated)	–
–	inactive	CN(CCOc1ccccc1)c1nc(-c2ccsc2)nc2ccccc12	AC50 [2]: Not Active
16.1	643%	CN(Cc1nc2ccccc2o1)c1nc(-c2cccnc2)nc2ccccc12	–
2.3 to 3.55	552 to 761%	CN(CCOc1ccccc1)c1nc(-c2cccnc2)nc2ccccc12	–
21.7	229%	CN(CCOc1ccccc1)c1nc(-c2ccco2)nc2ccccc12	–
6.36	149%	CN(c1nc(-c2cccnc2)nc2ccccc12)C1CCCC1	–
–	223%	CN(CCCc1ccccc1)c1nc(-c2cccnc2)nc2ccccc12	–
3.8	155%	CN(Cc1ccc2ccccc2c1)c1nc(-c2cccnc2)nc2ccccc12	–
5.38	478%	CCN(CCOc1ccccc1)c1nc(-c2cccnc2)nc2ccccc12	–
0.89	634%	CN(CCOc1ccccc1)c1nc(-c2cncnc2)nc2ccccc12	–
–	–	CN(c1nc(-c2cccnc2)nc2ccccc12)[C@@H]1CCc2ccccc2C1	IC50 [1]: 5.87 µM
7.52	345%	CC(COc1ccccc1)N(C)c1nc(-c2cccnc2)nc2ccccc12 (configuration not stated)	–
–	inactive	CN(CCOc1ccccc1)c1nc(-c2cccs2)nc2ccccc12	AC50 [2]: Not Active
> 50	–	CN(CCOc1ccccc1)c1nc(-c2ccccn2)nc2ccccc12	–
3.65	302%	c1ccc(O[C@@H]2CCCN(c3nc(-c4cccnc4)nc4ccccc34)C2)cc1	–
2.36	137%	CN(c1nc(-c2cccnc2)nc2ccccc12)C1CCCCC1	–
1.56	140%	c1ccc(OCCNc2nc(-c3cccnc3)nc3ccccc23)cc1	–
1.17	276%	c1ccc(OC2CCN(c3nc(-c4cccnc4)nc4ccccc34)C2)cc1 (configuration not stated)	–
4.27	175%	c1cncc(-c2nc(N3CCc4c([nH]c5ccccc45)C3)c3ccccc3n2)c1	–
44.1	423%	c1cncc(-c2nc(N3CCCOCC3)c3ccccc3n2)c1	–
3.18	132%	CCCN(CCOc1ccccc1)c1nc(-c2cccnc2)nc2ccccc12	–

SMILES	AC50 ([2]; read-out: AC50) [µM]	Emax [3]	other results
CN(Cc1nc2ccccc2[nH]1)c1nc(-c2cccnc2)nc2ccccc12	7.92	197%	–
CN(Cc1ccc2c(c1)OCCO2)c1nc(-c2cccnc2)nc2ccccc12	4.88	488%	–
CN(C[C@@H]1COc2ccccc2O1)c1nc(-c2cccnc2)nc2ccccc12	2.37	296%	–
